# PAFAH2 FP inh = inhibitors of human PAFAH2; Q99487; recombinant PAFAH2, FP-rhodamine activity probe, fluorescence polarization; inhibition, % at 3.39 µM; 340,000 compounds, 0.99% hits;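 active means inhibition above the mean over all tested compounds plus 3 SD, cut at about 30% in these data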;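 further: inhibitors block probe labeling of enzyme so polarization drops; 0% = enzyme with DMSO and 100% = wells lacking PAFAH2 protein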
# pPAFAH FP inh = pPAFAH (human) enzyme inhibition. Q13093. recombinant pPAFAH, FP-rhodamine probe fluorescence polarization. inhibition, % at 3.39 µM. 330,000 compounds, 1.5% hits. AID 463082;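 active means inhibition above the mean inhibition across the screen plus 3 SD, cut at about 25% in these data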;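 further: inhibitors block binding of the rhodamine activity-based probe so polarization drops; 0% = enzyme with DMSO and 100% = wells lacking pPAFAH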
# RBBP9 inh = human RBBP9 hydrolase inhibition | O75884 | inhibition, % at 7.94 µM | 220,000 compounds, 0.2% hits | recombinant RBBP9, FP-Rh probe fluorescence polarization;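 active means inhibition above the campaign mean of all tested compounds plus 3 SD, cut at about 14% in these data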;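 further: plate controls were DMSO wells with RBBP9 for no effect and wells lacking RBBP9 protein for full effect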
# Target sequence (O75884 whole entry, looked up): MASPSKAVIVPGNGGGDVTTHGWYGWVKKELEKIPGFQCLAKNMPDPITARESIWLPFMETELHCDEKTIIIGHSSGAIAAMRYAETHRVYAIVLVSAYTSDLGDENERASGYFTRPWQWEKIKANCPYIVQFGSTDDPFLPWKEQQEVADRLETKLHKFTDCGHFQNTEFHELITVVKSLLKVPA
#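 System: RBBP9 protein | Quantity: 2.5 µM RBBP9 dispensing solution, before mixing | Reagent: FP-Rh probe, 375 nM dispensing solution | Timing: Enzyme-compound preincubation 30 min, then probe labeling 45 min, 25 °C | Measured by: Fluorescence polarization | Read-out: % inhibition | Replication: One well per compound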
# PAFAH1B3 FP inh = inhibitors of human PAFAH1B3 | recombinant PAFAH1B3, FP-rhodamine probe, fluorescence polarization | inhibition, % at 3.39 µM | 340,000 compounds, 0.28% hits | AID 492972;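 active means inhibition above the screen-wide average of all tested compounds plus 3 SD, cut at about 25% in these data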;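 further: 0% = enzyme with DMSO only and 100% = wells lacking PAFAH1B3 protein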
# Target sequence (Q15102 whole entry, looked up): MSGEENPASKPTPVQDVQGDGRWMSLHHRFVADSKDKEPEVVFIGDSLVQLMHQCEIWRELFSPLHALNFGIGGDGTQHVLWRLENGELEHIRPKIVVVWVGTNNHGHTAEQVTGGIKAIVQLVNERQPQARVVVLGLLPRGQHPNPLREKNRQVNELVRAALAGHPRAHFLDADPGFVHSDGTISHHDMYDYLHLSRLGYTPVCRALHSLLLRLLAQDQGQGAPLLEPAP
# PAFAH1B2 FP inh = inhibitors of human PAFAH1B2 | P68402 | recombinant PAFAH1B2, FP-rhodamine activity probe, fluorescence polarization | inhibition, % at 3.39 µM | 340,000 compounds, 1.2% hits | AID 492953;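 active means inhibition above the mean of all tested compounds plus 3 SD, cut at about 24% in these data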;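 further: 0% = enzyme with DMSO and 100% = wells lacking PAFAH1B2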
# * hit, by the source's call; nt = not tested or not shown. Sampled rows, rich in hits. Any-hit rate of the full collection: about 2.7%.
SMILES,PAFAH2 FP inh,pPAFAH FP inh,RBBP9 inh,PAFAH1B3 FP inh,PAFAH1B2 FP inh
O=c1c2c([nH]c3ccc(Br)cc13)CCCC2,9,2,nt,1,0
Cc1ccc(C2C(C#N)=C(N)Oc3cc(N)ccc32)cc1 (stereo unspecified),-1,27*,nt,-2,5
CCC(=O)Nc1cc(C)c(NC(=O)C23CC4CC(CC(C4)C2)C3)cn1,5,-2,-2,-2,32*
CCOc1ccc(N(CC)C(=O)COc2cc(=O)n(C)c3ccccc23)cc1,1,28*,-5,2,8
Cc1ccnc(SCC(=O)NC2CCCCCC2)n1,-6,0,nt,3,-3
Cc1ccc(CNC(=O)Nc2ccc(Cl)cc2)cc1,-1,1,nt,0,65*
CN(C)C(=O)CCc1ccc2c3c([nH]c2c1)[C@]1(C)[C@@H](C(=O)N2CCCCC2)C[C@H](CC(=O)NCC24CC5CC(CC(C5)C2)C4)C(=O)N1CC3,1,31*,nt,7,5
CCCCn1c(-c2ccccc2)cnc1SCC(=O)NCCc1ccc(OC)c(OC)c1,0,2,-6,7,6
CCc1ccc2[nH]c3nc(N/N=C/c4ccc(O)cc4O)nnc3c2c1,14,28*,nt,26*,23
O=C(CSc1nnnn1C1CCCCC1)NCCc1ccccc1,6,3,-11,2,5
Cc1c(NC(=O)CCSc2ccc(Cl)cc2)c(=O)n(-c2ccccc2)n1C,4,8,-4,2,32*
CC1(C)CC2(CC(c3ccccc3F)c3ccc(O)c(O)c3O2)NC(=S)N1 (stereo unspecified),-1,33*,-5,-3,7
COc1ccccc1OCCn1c(C)c(C=O)c2ccccc21,5,0,nt,1,1
CN(C)c1ccc(O)c2c1CC1CC3C(N(C)C)C(=O)C(C(N)=O)=C(O)[C@@]3(O)C(=O)C1=C2O (stereo partly specified),8,33*,nt,11,8
CC1=C(SCc2ccccc2)C(=O)c2ccccc2C1=O,46*,nt,nt,48*,22
CCOc1ccc(/C=C/C(=O)OCC(=O)Nc2cccc(S(=O)(=O)N3CCCC3)c2)cc1,25,-3,nt,-5,-2
O=C(Cc1c(F)cccc1Cl)Nc1cccc(S(=O)(=O)NC2=NCCCCC2)c1,-6,13,nt,6,-1
COC(=O)C1=CN(C(C)c2ccccc2)C=C(C(=O)OC)C1c1cc(OC)c(OC)c(OC)c1 (stereo unspecified),4,-3,nt,12,28*
CCOc1ccc(CN(C)CC(=O)Nc2cccc(S(=O)(=O)N(C)c3ccccc3)c2)cc1,-3,28*,-6,1,1
Cc1occc(=O)c1OCc1ccc(Cl)cc1Cl,4,4,nt,2,5
CC(=O)Nc1ccc(-c2csc(Nc3ccccn3)n2)cc1,2,9,2,11,1
CCOc1ccccc1NC(=O)C(Sc1ccccc1)c1ccccc1 (stereo unspecified),-9,1,-10,1,3
Cn1c(SCc2ccc(Br)cc2)nnc1-c1cccs1,0,2,-3,-1,24*
COc1cc(/C=N/NC(=O)c2ccc(-c3ccccc3)cc2)cc(OC)c1OC,-8,8,-9,2,7
COCCN(C(=O)CSc1nnc(-c2ccco2)n1C)c1c(N)n(CC(C)C)c(=O)[nH]c1=O,3,-5,nt,7,6
SMILES,PAFAH2 FP inh,pPAFAH FP inh,RBBP9 inh,PAFAH1B3 FP inh,PAFAH1B2 FP inh
COCCN(C(=O)c1ccc(OCC(C)C)cc1)c1c(N)n(Cc2ccccc2)c(=O)[nH]c1=O,-14,31*,nt,-10,0
COC(=O)CSc1ccc(S(=O)(=O)N2CCCCCC2)cc1[N+](=O)[O-],-1,4,-4,1,5
CC(C)(C)NC(=O)C1CCN(S(=O)(=O)c2ccc(Br)cc2)CC1,-2,1,-4,10,29*
CCOC(=O)C1Nc2c(F)cc(C)cc2C2C=CCC12 (stereo unspecified),nt,10,nt,nt,nt
Cc1ccc(-n2cccc2/C=C2\C(=N)N3N=C(c4ccco4)SC3=NC2=O)cc1,16,15,-12,7,32*
Cc1cc(C)cc(N(CC(=O)Nc2ccc(C(F)(F)F)cc2)S(=O)(=O)c2c(C)[nH]c(=O)[nH]c2=O)c1,0,28*,nt,-1,3
CC(NC(=O)COC(=O)c1ccccc1O)C1CC2CCC1C2 (stereo unspecified),24,8,nt,6,13
Nc1nnc(CSCc2ccccc2)s1,5,8,-9,2,4
CCC(CO)Oc1cc(NC(=O)Cc2ccccc2)c2ncn(C(C)C)c2c1 (stereo unspecified),16,26*,nt,1,1
O=C(Cc1cc(=O)oc2cc(O)ccc12)N[C@@H](Cc1c[nH]c2ccccc12)C(=O)O,6,9,nt,9,7
CC1(C)CC(C#N)(N2CCOCC2)CCO1 (stereo unspecified),-1,4,-10,7,8
Cc1cc2nnc(SCC(=O)NCC3CCCO3)n2c2ccccc12 (stereo unspecified),5,-2,0,4,-3
CN(C(=O)c1cccc(N2C(=O)C3C4C=CC(C4)C3C2=O)c1)C1CCCCC1 (stereo unspecified),1,4,nt,9,1
CCOC(=O)/C(=C\c1ccc(OC(F)F)cc1)C1=Nn2c(nnc2-c2ccc(Cl)cc2)SC1,-14,-3,-2,-17,-12
O=C(c1ccco1)N1CCN(S(=O)(=O)c2cc(Cl)ccc2Cl)CC1,-2,4,nt,11,7
Cc1cc(NCCCn2ccnc2)n2nc(C)c(-c3ccccc3)c2n1,-1,-3,-1,7,7
COc1cc(/C=C(\C#N)c2nc3c(s2)CCCC3)ccc1O,nt,35*,-7,nt,nt
O=C1c2cccc3c(O)ccc(c23)C(=O)N1Cc1ccccc1,50*,31*,-1,35*,26*
N=c1c(S(=O)(=O)c2ccccc2)cc2c(=O)n3ccccc3nc2n1CCN1CCOCC1,nt,nt,2,nt,nt
OC(COCc1cccs1)CN1CCN(c2cccc(Cl)c2)CC1 (stereo unspecified),1,3,-6,-5,4
O=C(CCNS(=O)(=O)c1ccccc1)NCCCSc1ccccc1,5,4,nt,6,36*
O=[N+]([O-])c1cc(-c2cnc3ccccc3n2)ccc1Oc1ccc(Br)cc1,-7,5,2,2,54*
O=C(O)c1[nH]c2ccc(Cl)cc2c1CCN1C(=O)c2ccccc2C1=O,-1,-1,-3,-3,84*
Cc1ccc(CNC(=O)CN2C(=O)CSc3ccc(S(=O)(=O)N4CCCCC4)cc32)cc1,4,1,nt,-4,6
COc1ccc([N+](=O)[O-])cc1NC(=O)c1cn(-c2ccc(Cl)cc2)c(=O)c2ccccc12,-4,3,-9,-8,1
COc1ccc(/C=C/C(=O)OCC(=O)N2CCCC2)c(OC)c1,16,5,nt,-2,1
O=C(Cc1cccc(C(F)(F)F)c1)NCC(=O)Nc1cc(Cl)ccc1Cl,6,3,nt,-4,6
O=C(NCc1ccc2c(c1)OCO2)c1ccc2c(c1)OCO2,1,1,-14,-4,2
O=C1CC(c2ccco2)CC(O)=C1C=Nc1cc(Cl)ccc1O (stereo unspecified),9,34*,1,14,7
